Results on five substances are retold here after publication PMC6940675 (Molecular Therapy Oncolytics, 2019).

Where no end group is shown, it is not given here.

As a reminder, the IC50 is the concentration that inhibits the measured activity by half. A high value points to a need for much substance.

Data set [1] relates to breast cancer cell line, MCF-7. Nature of the data set: MTT assay. The note with it: MCF-7, 24-h incubation with peptide, triplicate, OD 550 nm. Format: cell-based. In a few lines:
(§1)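 ATCC cells were maintained at 37°C, 5% CO2: U87 and A375 in DMEM with 10% FBS and 1% penicillin/streptomycin, MCF-7 in DMEM with 5% FBS. They were seeded at 5,000 cells/well and grown 24 h. Peptide came from a 10 mM stock diluted in medium; controls got PBS. MTT (5 mg/mL in PBS, pH 7.4) was added for 4 h, then formazan was dissolved in DMSO.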
Background: Formazan colour is commonly taken as a measure of viable cells.

Data set [2] concerns malignant melanoma cell line, A375. As to the kind of experiment: MTT assay. Format: cell-based. The note with it: A375, 24-h incubation with peptide, triplicate, OD 550 nm. In a few lines: as §1
Data set [3] concerns brain glioma cell line, U87. As to the kind of experiment: MTT assay. Format: cell-based. The note with it: U87, 24-h incubation with peptide, triplicate, OD 550 nm. In a few lines:
as §1

The nature of data set [4]: Circular dichroism spectroscopy. It is filed as physicochemical. The note with it: CD, CDNN. In outline:
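POPE/POPG (7:3) dried from chloroform under N2 overnight, resuspended in PBS pH 7.4 and extruded through 0.1-μm membranes to form SUVs, used within 6 h. Peptide at 0.5 mM in PBS pH 7.4, alone or with SUVs. Spectra taken at 25°C from 250–190 nm in a 0.1-mm quartz cell, 1-nm steps, 60 nm/min. Each spectrum averaged three scans and was baseline-subtracted. Helix content estimated by CDNN 2.1.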
Background: Circular dichroism is the unequal absorption of left and right circularly polarised light.

Data set [5] has as its system MCF 7, A375 and U87 cancer cell lines. As to the kind of experiment: MTT assay, comparison over three cancer cell lines. It is filed as cell-based. The note with it: result in words. In a few lines:
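Lines used: MCF-7 (DMEM, 5% FBS) and A375 and U87 (DMEM, 10% FBS, penicillin/streptomycin). Seeded at 5,000 cells/well and grown 24 h. Peptides were diluted from 10 mM stock in medium; PBS served as control; triplicates. After 24 h exposure, MTT was added for 4 h at 37°C. Formazan was dissolved in DMSO and OD read at 550 nm.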

Data set [6] has as its system MCF-10A cells. As to the kind of experiment: Apoptosis assay, flow cytometry Annexin V/PI. The note with it: 5 μM, normal breast cell line. Format: cell-based, human. In a few lines:
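MCF-10A cells, a normal breast line, grown in DMEM/F12 with 5% horse serum, hydrocortisone, insulin, EGF and cholera toxin. Seeded at 2 × 10^5 cells/mL in 6-well plates and cultured 24 h before peptide exposure; PBS served as negative control. After 1−3 h, cells were washed in cold PBS and set to 1 × 10^6 cells/mL in Annexin-binding buffer. Stained with Alexa Fluor 488 Annexin V plus PI for 10 min at room temperature. Read by flow cytometry, excitation 488 nm, emission 530 and 575 nm.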
On the technique in general: Flow cytometry measures light scatter and fluorescence of single cells or particles in a stream.

For a further data set, the system named is MCF-7 cells. Nature of the data set: PI and Annexin V staining, fluorescent images. Format: cell-based. The note with it: 5 μM, in comparison with AP1-Z1. In a few lines: (§2)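 MCF-7 (DMEM, 5% FBS) or MCF-10A (DMEM/F12 with horse serum, hydrocortisone, insulin, EGF, cholera toxin) seeded at 2 × 10^4 cells/well in 48-well plates and cultured 24 h. Peptide added, with PBS as negative control. After 1−3 h, Alexa Fluor 488 Annexin V (1:250 v/v) and PI (1:1,000 v/v) were added for 30 min at 37°C. Cells were then imaged by fluorescence microscopy.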

In data set [7] the test system is MCF-10A cells. Nature of the data set: PI and Annexin V staining, fluorescent images. Format: cell-based, human. The note with it: 5.0 μM. In a few lines:
as §2

The test system of another data set is HUVECs. Nature of the data set: Anti-angiogenesis assay. Format: cell-based, human. The note with it: 10.0 μM, 10−12 h, in comparison with the blank control (PBS), one-way ANOVA, Angiogenesis Analyzer for ImageJ. In a few lines: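 HUVECs grown in Medium 200 with low serum growth supplement at 37°C, 5% CO2. Matrigel thawed overnight at 4°C, added to μ-Slide wells and polymerised 30−60 min in a humidified incubator. HUVECs at 1 × 10^5 cells/mL were added and incubated 10−12 h at 37°C, 5% CO2, with a PBS-treated negative control. Tube formation was then imaged by fluorescence microscopy.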

Where [8] appears, read: 0.5 mM peptide in 1× PBS buffer pH 7.4, 25°C, average of three scans.

Regarding FLFSLIPHAISGLISAFK-NH2 [AP1-Z1], the IC50 worked out at 7.22 µM in [1], 9.48 µM in [2] and 10.2 µM in data set [3].

Turning to FLFKLIKKAIKKLIKAFK [AP1-Z7], the α helix ratio in data set [4] (setting [8]) came to 16.16%; in [4] (0.5 mM peptide in POPE/POPG (7:3) SUVs in 1× PBS, 3:1 lipid:peptide), 44.95%.

For the substance FLFKLIPKAIKGLIKAFK [AP1-Z5a], the “IC50 relative to the other peptides” value in [5] is recorded as “relatively lower”. Also, the “apoptosis of MCF-10A cells” value in the data set with MCF-10A cells [6] is recorded as “did not significantly promote the apoptosis”. The “apoptosis of MCF-7 cells (ANXA5/PI fluorescent images)” value in the data set on MCF-7 cells is listed as “significantly induced the apoptosis”. In the data set with MCF-10A cells [7], the “apoptosis of MCF-10A cells (ANXA5/PI fluorescent images)” value is on record as “no significant change in the apoptosis”. For the same substance, the “angiogenesis (tube formation of HUVECs)” value in the data set with HUVECs is listed as “significantly inhibited angiogenesis”.

With FLFKLIKHAIKGLIKAFK-NH2 [AP1-Z5b], the IC50 in data set [1] came to 1.04 µM; in [2] it was 2.61 µM; in [3], 3.12 µM.

For FLFSLIKHAIKGLISAFK [AP1-Z3a], the α helix ratio in [4] (setting [8]) was 24.28%.
